# ChEMBL document CHEMBL1124192, “Cyclopentenylcytosine. A carbocyclic nucleoside with antitumor and antiviral properties” (J Med Chem, 1988)
# Values joined by “and” are separate entries in the source; they are usually repeats but may differ in a detail not shown here. Equal entries are not always repeated.
# Tests used:
# [1] = test system: Cytomegalovirus; experiment: Log value for antiviral activity against Cytomegalovirus (AD169) from MRC5 diploid human embryonic lung cells at 0.32 ug/mL; format: functional
# How it was run: (§1)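 CMV AD169 yield reduction in MRC5 cells. Subconfluent monolayers infected at MOI 0.2 PFU/cell for 1.5 h at 37 °C, rinsed, then fed drug in MEM + 2% FBS, in duplicate. Drug refed on day 3, cultures harvested on day 6 by freeze-thaw and pooled. Yield titrated by plaque assay under 0.25% agarose overlay for 5–6 days, then formalin-fixed and methylene blue-stained for plaque counts.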
# [2] = test system: Cytomegalovirus; experiment: Log value for antiviral activity against Cytomegalovirus (AD169) from MRC5 diploid human embryonic lung cells at 100 ug/mL; format: functional; how it was run: as §1
# [3] = test system: Cytomegalovirus; experiment: Log value for antiviral activity against Cytomegalovirus (AD169) from MRC5 diploid human embryonic lung cells at 10 ug/mL; format: functional; how it was run: as §1
# [4] = test system: Cytomegalovirus; experiment: Log value for antiviral activity against Cytomegalovirus (AD169) from MRC5 diploid human embryonic lung cells at 320 ug/mL; format: functional; how it was run: as §1
# [5] = test system: unidentified influenza virus; experiment: Inhibitory dose of compound required to inhibit cytopathogenic effects of influenza virus with A2/Aichi/2/68 strain in MDCK cells; format: functional; settings: read-out: ID50 (the source's name)
# [6] = test system: unidentified influenza virus; experiment: Tested for inhibition of virus-induced cytopathogenic effect and cytotoxicity of compound against influenza virus with A2/Aichi/2/68 strain in MDCK cell; format: functional
# [7] = test system: Japanese encephalitis virus; experiment: Tested for inhibition of virus-induced cytopathogenic effect and cytotoxicity of compound against Japanese encephalitis virus with […] strain in vero cell; format: functional
# [8] = test system: L1210; experiment: Compound was tested for antitumor activity against L1210 leukemia in mouse at dose 2.25 mg/kg administered intraperitoneally in experiment 2; format: functional; settings: L1210, ip, route intraperitoneal
# How it was run: (§2)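 Mice bearing L1210, L1210/ara-C, P388 or P388/ara-C leukaemia. Tumour implanted at the site each line names: ip, sc or ic. Drug given ip in physiologic saline on a QD1-9 schedule, at several dose levels per experiment. Life-span runs ended on day 30. Read-out is median % increase in life span versus tumoured untreated controls, with long-term survivors included.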
# [9] = test system: L1210; experiment: Compound was tested for antitumor activity against L1210/ara-C leukemia in mouse at dose 1.5 mg/kg administered intraperitoneally; format: functional; settings: L1210, ip, route intraperitoneal; how it was run: as §2
# [10] = test system: L1210; experiment: Compound was tested for antitumor activity against L1210/ara-C leukemia in mouse at dose 1 mg/kg administered intraperitoneally; format: functional; settings: L1210, ip, route intraperitoneal; how it was run: as §2
# [11] = test system: L1210; experiment: Compound was tested for antitumor activity against L1210/ara-C leukemia in mouse at dose 2.25 mg/kg administered intraperitoneally; format: functional; settings: L1210, ip, route intraperitoneal; how it was run: as §2
# [12] = test system: L1210; experiment: Median percent increase in life span of tumored, treated mice relative to tumored, untreated controls after intraperitoneal dose 1 mg/kg daily (1-9 days); format: functional; settings: Mus musculus, L1210, ip
# [13] = test system: L1210; experiment: Median percent increase in life span of tumored, treated mice relative to tumored, untreated controls after intraperitoneal dose 4 mg/kg daily (every 4th day); format: functional; settings: Mus musculus, L1210, ip
# [14] = test system: Japanese encephalitis virus; experiment: Inhibitory dose of compound required to inhibit cytopathogenic effects of Japanese encephalitis virus with […] strain in vero cells; format: functional; settings: read-out: ID50 (the source's name)
# [15] = test system: L1210; experiment: Number of 60-day survivors out of 10 tested at dose 1 mg/kg administered intraperitoneally; format: functional, Mus musculus; settings: route intraperitoneal
# [16] = test system: L1210; experiment: Number of 60-day survivors out of 9 tested at dose 1.5 mg/kg administered intraperitoneally; format: functional, Mus musculus; settings: route intraperitoneal
# [17] = test system: L1210; experiment: Compound was tested for antitumor activity against L1210 leukemia in mouse at dose 1.5 mg/kg administered subcutaneously in experiment 1; format: functional; settings: L1210, sc, route subcutaneous; how it was run: as §2
# [18] = test system: L1210; experiment: Compound was tested for antitumor activity against L1210 leukemia in mouse at dose 1 mg/kg administered intraperitoneally in experiment 1; format: functional; settings: L1210, ip, route intraperitoneal; how it was run: as §2
# [19] = test system: Mus musculus; experiment: Compound was tested for antitumor activity against human LOX melanoma tumor xenografts in athymic mice at dose 1.5 mg/kg administered intraperitoneally in experiment 2; format: functional; settings: ip, route intraperitoneal
# How it was run: (§3)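 Athymic mice carrying human LOX melanoma. Drug given ip in saline on a QD1-9 schedule, at several dose levels. Life-span experiment ended on day 30. Read-out is % increase in life span versus untreated tumoured controls, with long-term survivors included.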
# [20] = test system: Mus musculus; experiment: Compound was tested for antitumor activity against human LOX melanoma tumor xenografts in athymic mice at dose 2.25 mg/kg administered intraperitoneally; format: functional; settings: ip, route intraperitoneal; how it was run: as §3
# [21] = test system: P388; experiment: Compound was tested for antitumor activity against P388/ara-C leukemia in mouse at dose 1.5 mg/kg administered intraperitoneally in experiment 2; format: functional; settings: P388, ip, route intraperitoneal; how it was run: as §2
# [22] = test system: P388; experiment: Number of 30-day survivors out of 6 mice at dose 1.5 mg/kg administered intraperitoneally; format: functional, Mus musculus; settings: route intraperitoneal
# [23] = test system: P388; experiment: Compound was tested for antitumor activity against P388 leukemia in mouse at dose 1.5 mg/kg administered intraperitoneally in experiment 2; format: functional; settings: P388, ip, route intraperitoneal; how it was run: as §2
# [24] = test system: Vesicular stomatitis virus; experiment: Tested for inhibition of virus-induced cytopathogenic effect and cytotoxicity of compound against vesicular stomatitis RNA virus with indiana strain in L929 cell; format: functional
# [25] = test system: Human alphaherpesvirus 3; experiment: Compound was tested for antiviral activity against Varicella-Zoster from human diploid foreskin cells in mono layer culture at 3.2 ug/ml; format: functional
# How it was run: (§4)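 VZV isolate DM625 on Huf cells (human diploid foreskin monolayers). Inoculum was left on after 1 h adsorption at 37 °C. Drug overlay in MEM + 2% FBS without agarose, refed with fresh drug at 72 h, in 2% CO2. Cells fixed in 10% formalin and stained with methylene blue; plaques counted day 6. % plaque reduction versus untreated virus controls, triplicates.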
# [26] = test system: Human alphaherpesvirus 3; experiment: Compound was tested for antiviral activity against Varicella-Zoster from human diploid foreskin cells in mono layer culture at 32 ug/ml; format: functional; how it was run: as §4
# [27] = test system: Human alphaherpesvirus 3; experiment: Compound was tested for antiviral activity against Varicella-Zoster from human diploid foreskin cells in mono layer culture at 320 ug/ml; format: functional; how it was run: as §4
# [28] = test system: Yellow fever virus; experiment: Tested for inhibition of virus-induced cytopathogenic effect and cytotoxicity of compound against yellow fever virus with asibi strain vero cell; format: functional
# [29] = test system: Vero; experiment: Cytotoxicity of compound was determined by reduction in number of viable vero monolayer cells after treatment with 1 ug/mL for 4 days; format: functional, Chlorocebus sabaeus
# How it was run: (§5)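 Vero monolayers in duplicate cultures, exposed to each drug concentration in medium at 37 °C in a CO2 incubator for 4 days. Viable cells counted by trypan blue exclusion, and % reduction calculated against untreated control cultures.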
# [30] = test system: Vero; experiment: Cytotoxicity of compound was determined by reduction in number of viable vero monolayer cells after treatment with 10 ug/mL for 4 days; format: functional, Chlorocebus sabaeus; how it was run: as §5
# [31] = test system: Vero; experiment: Cytotoxicity of compound was determined by reduction in number of viable vero monolayer cells after treatment with 100 ug/mL for 4 days; format: functional, Chlorocebus sabaeus; how it was run: as §5
# [32] = test system: Human alphaherpesvirus 3; experiment: Compound was tested for antiviral activity against Varicella-Zoster from human diploid foreskin cells in mono layer culture at 0.01 ug/ml; format: functional; how it was run: as §4
# [33] = test system: Human alphaherpesvirus 3; experiment: Compound was tested for antiviral activity against Varicella-Zoster from human diploid foreskin cells in mono layer culture at 10 ug/ml; format: functional; how it was run: as §4
# [34] = Ratio of minimum drug concentration to ID50 of the compound (Indiana strain); format: ADME
smiles,measurement,setting,value
Nc1ccn([C@@H]2C=C(CO)[C@@H](O)[C@H]2O)c(=O)n1,Reduction in virus yield,[1],1.3 pfu/ml
same,Reduction in virus yield,[2],2 pfu/ml
same,Reduction in virus yield,[3],1.9 pfu/ml
same,Reduction in virus yield,[4],5.3 pfu/ml
same,IC50,[5],18.2 µg/mL
same,Virus rating,[6],2.4
same,Virus rating,[7],2.4
same,ILS at 2.25 mg/kg,[8],57%
same,ILS at 1.5 mg/kg,[9],> 650%
same,ILS at 1 mg/kg,[10],> 650%
same,ILS at 2.25 mg/kg,[11],> 650%
same,ILS at 1 mg/kg,[12],124%
same,ILS at 4 mg/kg,[13],91%
same,IC50,[14],0.1 µg/mL
same,No. of survivors,[15],6
same,No. of survivors,[16],5 count
same,ILS at 1.5 mg/kg,[17],109%
same,ILS at 1 mg/kg,[18],212%
same,ILS at 1.5 mg/kg,[19],80%
same,ILS at 2.25 mg/kg,[20],58%
same,ILS at 1.5 mg/kg,[21],133%
same,No. of survivors,[22],3
same,ILS at 1.5 mg/kg,[23],69%
same,Virus rating,[24],2.4 and 3
same,Plaque reduction,[25],33%
same,Plaque reduction,[26],36%
same,Plaque reduction,[27],36%
same,Virus rating,[28],0.9
same,Reduction,[29],61%
same,Reduction,[30],64%
same,Reduction,[31],66%
same,Plaque reduction,[32],0%
same,Plaque reduction,[33],33%
same,Therapeutic index,[34],0.4
same,selectivity ratio,[34]; read-out: Therapeutic index,0.6
